Measurements: ChEMBL document CHEMBL3784931, “Synthesis and evaluation of novel angiotensin II receptor 1 antagonists as anti-hypertension drugs” (Bioorg Med Chem, 2016)
Calls of active or inactive are those of the source. No cut-off for these calls is given here.

Columns and labels:
[1] = target: T1, Type-1 angiotensin II receptor A (Rattus norvegicus, UniProt P25095); assay: Displacement of [125I]-Ang II from Angiotensin 2 type-1A receptor in rat vascular smooth muscle cells after 150 mins by gamma counting method
T1 sequence (P25095 whole entry): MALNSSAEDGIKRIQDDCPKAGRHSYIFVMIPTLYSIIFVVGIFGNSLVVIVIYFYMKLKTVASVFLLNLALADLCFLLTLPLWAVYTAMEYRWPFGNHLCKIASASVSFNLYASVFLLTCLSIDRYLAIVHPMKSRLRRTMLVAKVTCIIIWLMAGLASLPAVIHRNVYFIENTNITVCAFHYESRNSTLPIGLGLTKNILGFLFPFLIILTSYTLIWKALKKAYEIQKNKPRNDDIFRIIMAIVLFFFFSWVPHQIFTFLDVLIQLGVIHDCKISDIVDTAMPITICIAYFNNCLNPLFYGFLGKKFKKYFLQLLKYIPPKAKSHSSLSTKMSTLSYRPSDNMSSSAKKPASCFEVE
Method in brief: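 Rat vascular smooth muscle cells (passages 3–6) were seeded at 10⁶ cells/well and grown at 37 °C in 5% CO₂. Nonspecific binding was taken with 1 µM Ang II. Cells were washed three times, lysed 10 min in 0.1 M NaOH, and bound radioactivity was gamma counted.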

Rattus norvegicus = assay: Antihypertensive activity in spontaneous hypertensive rat model assessed as reduction in mean blood pressure at 10 mg/kg, po administered for 2 hrs; format: functional, organism-based
Method in brief: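 Male SHRs were randomized, n = 6 per group. Compound was suspended in DMSO/oleic acid (1:4) and given by oral gavage; vehicle controls got the same volume of solvent. SBP and DBP were recorded in conscious animals by noninvasive tail-artery manometry. MBP = (SBP − DBP)/3 + DBP. Data are mean ± SEM, with p < 0.05 taken as significant.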

| Structure (SMILES) | IC50 [1] [nM] | Ki [1] [nM] | Activity (Rattus norvegicus) |
| --- | --- | --- | --- |
| CCCCc1nc(Cl)c(C=O)n1Cc1ccc(-c2ccccc2-c2noc(=O)[nH]2)cc1 | 4.32 | 3.13 | – |
| CCCCc1nc(Cl)c(CO)n1Cc1ccc(-c2ccccc2-c2nnn[nH]2)cc1 | – | – | Active |
